Active and inactive are the calls of the source. The rule behind the calls is not given here.
Key:
[1] = Inhibition of sheep brain dynamin 1 GTPase activity by malachite green GTPase assay; set-up: species or system Ovis aries
In short: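 Buffer: 5 mM Tris pH 7.4, 10 mM NaCl, 2 mM Mg2+, 0.05% Tween 80, leupeptin, PMSF. GTP 0.3 mM, 30 min at 37 °C. Stopped with EDTA, malachite green added, A650 read against a phosphate standard. IC50 is the mean of at least three experiments in duplicate.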

Ovis aries [2] = organism: Ovis aries; experiment: Inhibition of sheep brain dynamin 1 GTPase activity at 300 uM by malachite green GTPase assay
U2OS = experiment: Toxicity against human U2OS cells assessed as effect on cell morphology after 30 mins; assay type: cell-based; conditions: 0.5 h
[3] = Toxicity against human fibroblasts assessed as cell viability at 10 uM by trypan blue exclusion method; assay type: cell-based, Fibroblast; conditions: read-out: Activity
In short: (§1)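 Cells seeded at 1 × 10⁵ per 10 cm dish. From 24 h after seeding, exposed continuously for 7 days to drug (10 µM) or 0.5% DMSO vehicle. Floating and adherent cells collected, and viability scored by Trypan Blue exclusion on an automated analyzer. Cell lines: hTert breast stromal fibroblasts, two primary skin fibroblast lines, a primary myoblast line, NIH3T3.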

Dynamin-2 (Homo sapiens) [4] = target: T1, Dynamin-2 (Homo sapiens) (UniProt P50570); experiment: Inhibition of dynamin 2-mediated endocytosis internalization of Texas red-transferrin in human U2OS cells at 30 uM pretreated for 30 mins; assay type: cell-based
T1 sequence (whole entry): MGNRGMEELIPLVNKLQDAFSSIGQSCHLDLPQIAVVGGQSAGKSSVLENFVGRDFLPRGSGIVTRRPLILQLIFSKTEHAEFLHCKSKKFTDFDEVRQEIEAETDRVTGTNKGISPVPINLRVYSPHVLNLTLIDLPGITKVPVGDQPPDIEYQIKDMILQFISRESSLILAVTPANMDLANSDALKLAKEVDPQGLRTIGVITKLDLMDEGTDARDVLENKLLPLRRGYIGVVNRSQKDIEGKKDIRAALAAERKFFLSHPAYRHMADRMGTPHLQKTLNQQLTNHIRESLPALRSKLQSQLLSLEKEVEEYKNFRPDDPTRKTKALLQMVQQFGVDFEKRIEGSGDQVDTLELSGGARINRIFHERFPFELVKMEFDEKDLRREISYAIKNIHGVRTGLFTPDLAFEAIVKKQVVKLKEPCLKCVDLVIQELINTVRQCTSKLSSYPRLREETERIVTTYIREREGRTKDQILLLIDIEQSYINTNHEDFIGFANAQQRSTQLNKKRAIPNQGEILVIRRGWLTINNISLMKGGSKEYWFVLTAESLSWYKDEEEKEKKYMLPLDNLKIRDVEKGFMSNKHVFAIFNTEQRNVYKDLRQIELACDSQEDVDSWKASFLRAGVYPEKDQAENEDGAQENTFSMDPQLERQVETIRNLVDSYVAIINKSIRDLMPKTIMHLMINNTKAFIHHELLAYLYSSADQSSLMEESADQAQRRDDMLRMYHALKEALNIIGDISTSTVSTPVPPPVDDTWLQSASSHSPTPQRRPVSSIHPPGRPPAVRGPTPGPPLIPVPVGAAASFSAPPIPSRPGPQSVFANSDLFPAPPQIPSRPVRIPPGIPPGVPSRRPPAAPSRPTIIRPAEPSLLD
In short: (§2)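 U2OS cells in DMEM/10% FCS on fibronectin-coated wells, serum-starved overnight (16 h). Preincubated 30 min with drug or vehicle, then Tf-Texas Red 4 µg/mL for 8 min at 37 °C. Ice-cold acid wash (0.2 M acetic acid/0.5 M NaCl, pH 2.8) strips surface Tf. Cells fixed in 4% PFA and DAPI-stained, and internalized Tf-TxR imaged by fluorescence microscopy. Final DMSO at most 1%.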

[5] = Toxicity against mouse NIH/3T3 cells assessed as cell viability at 10 uM by trypan blue exclusion method; assay type: cell-based, NIH3T3; conditions: read-out: Activity; in short: as §1
Dynamin-2 (Homo sapiens) [6] = target: T1, Dynamin-2 (Homo sapiens); experiment: Inhibition of dynamin 2-mediated endocytosis internalization of Texas red-transferrin in human U2OS cells at 100 uM pretreated for 30 mins; assay type: cell-based; in short: as §2
Ovis aries [7] = organism: Ovis aries; experiment: Uncompetitive inhibition of sheep brain dynamin 1 GTPase activity using variable GTP level by kinetic assay; assay type: tissue-based
In short: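 Malachite green Pi release assay with PS-stimulated sheep brain dynamin I (20 nM) at 37 °C for 30 min, with GTP substrate varied in the presence of inhibitor. Vmax and Km were obtained by nonlinear Michaelis–Menten fitting, then the data were replotted as Lineweaver–Burk to assign the inhibition mode.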

Row | Compound | IC50 [1] [µM] | inhibition (Ovis aries [2]) | also measured
1 | Cc1c(/C=C(\C#N)C(=O)NC2CCCCC2)c2ccccc2n1CCN(C)C | 300 | – | –
2 | CN(C)CCn1ccc2ccccc21 | 300 | – | –
3 | Cc1[nH]c2ccccc2c1/C=C(\C#N)C(=O)NC1CCCCC1 | – | inactive | –
4 | Cc1c(C=O)c2ccccc2n1CCCN(C)C | – | inactive | –
5 | Cc1c(/C=C(\C#N)C(=O)NC2CCCCC2)c2ccccc2n1CCCN(C)C | 300 | – | –
6 | CCCNC(=O)/C(C#N)=C/c1c(C)n(CCCN(C)C)c2ccccc12 | – | inactive | –
7 | CN(C)CCCn1cc(C2=C(c3c[nH]c4ccccc34)C(=O)NC2=O)c2ccccc21 [GF-109203] | 100 | – | –
8 | CN(C)CCCn1ccc2ccccc21 | 300 | – | –
9 | CCCCNC(=O)/C(C#N)=C/c1c(C)n(CCN(C)C)c2ccccc12 | 300 | – | –
10 | COc1ccc(CNC(=O)/C(C#N)=C/c2c(C)n(CCN(C)C)c3ccccc23)cc1 | 254 | – | –
11 | CN(C)CCn1cc(CCC(=O)O)c2ccccc21 | 131 | – | –
12 | Cc1[nH]c2ccccc2c1/C=C(\C#N)C(=O)NCc1ccccc1 | – | inactive | –
13 | CCNC(=O)/C(C#N)=C/c1c(C)n(CCCN(C)C)c2ccccc12 | – | inactive | –
14 | CN1CCCC1CCn1cc(C2=C(c3c[nH]c4ccccc34)C(=O)NC2=O)c2ccccc21 (centres undefined) | 100 | – | –
15 | Cc1c(C=O)c2ccccc2n1CCN(C)C | – | inactive | –
16 | CN(C)CCCn1cc(CC(=O)O)c2ccccc21 | – | inactive | –
17 | CCCCNC(=O)/C(C#N)=C/c1c(C)n(CCCN(C)C)c2ccccc12 | – | inactive | –
18 | Cc1cc2ccccc2n1CCCN(C)C | 300 | – | –
19 | CN(C)CCCn1cc(CCC(=O)O)c2ccccc21 | 143 | – | –
20 | Cc1c(/C=C(\C#N)C(=O)NCc2ccccc2)c2ccccc2n1CCN(C)C | 196 | – | –
21 | Cc1c(/C=C(\C#N)C(=O)NCc2ccccc2)c2ccccc2n1CCCN(C)C | 201 | – | –
22 | CCCCCCCCCCCCCCNC(=O)/C(C#N)=C/c1c(C)n(CCCN(C)C)c2ccccc12 | 52 | – | –
23 | COc1ccc(CNC(=O)/C(C#N)=C/c2c(C)[nH]c3ccccc23)cc1 | – | inactive | –
24 | CN(C)CCn1cc(CC(=O)O)c2ccccc21 | – | inactive | –
25 | CCNC(=O)/C(C#N)=C/c1c(C)n(CCN(C)C)c2ccccc12 | – | inactive | –
26 | Cc1cc2ccccc2n1CCN(C)C | 300 | – | –
27 | COc1ccc(CNC(=O)/C(C#N)=C/c2c(C)n(CCCN(C)C)c3ccccc23)cc1 | 222 | – | –
28 | CCCNC(=O)/C(C#N)=C/c1c(C)n(CCN(C)C)c2ccccc12 | – | inactive | –

The next lines start with results.

Row | IC50 [1] [µM] | inhibition (Ovis aries [2]) | Compound | also measured
29 | – | inactive | CCCCCCCCCCCCNC(=O)/C(C#N)=C/c1c(C)[nH]c2ccccc12 | –
30 | – | inactive | CCCCNC(=O)/C(C#N)=C/c1c(C)[nH]c2ccccc12 | –
31 | 38 | – | CCCCCCCCCCCCCCNC(=O)/C(C#N)=C/c1c(C)n(CCN(C)C)c2ccccc12 | –
32 | 1.3 | – | CCCCCCCCNC(=O)/C(C#N)=C/c1cn(CCCN(C)C)c2ccccc12 | Activity (U2OS): Non-toxic; viability at 10 µM [3]: > 98%; Activity (Dynamin-2 (Homo sapiens) [4]): Active; viability at 10 µM [5]: > 98%; Activity (Dynamin-2 (Homo sapiens) [6]): Active
33 | – | inactive | CCCCCCCCNC(=O)/C(C#N)=C/c1c(C)[nH]c2ccccc12 | –
34 | – | inactive | CCCNC(=O)/C(C#N)=C/c1c(C)[nH]c2ccccc12 | –
35 | – | inactive | CCCCCCCCCCCCCCNC(=O)/C(C#N)=C/c1c(C)[nH]c2ccccc12 | –
36 | 10.1 | – | CCCCCCCCCCNC(=O)/C(C#N)=C/c1c(C)n(CCN(C)C)c2ccccc12 | Activity (U2OS): Non-toxic; Activity (Dynamin-2 (Homo sapiens) [6]): Active
37 | 7.69 | – | CCCCCCNC(=O)/C(C#N)=C/c1c(C)n(CCN(C)C)c2ccccc12 | –
38 | 9.05 | – | CCCCCCCCNC(=O)/C(C#N)=C/c1c(C)n(CCN(C)C)c2ccccc12 | Activity (U2OS): Non-toxic; Activity (Dynamin-2 (Homo sapiens) [6]): Active
39 | 6.62 | – | CCCCCCNC(=O)/C(C#N)=C/c1c(C)n(CCCN(C)C)c2ccccc12 | Activity (U2OS): Non-toxic; Activity (Dynamin-2 (Homo sapiens) [6]): Active
40 | 32 | – | CCCCCCCCCCCCNC(=O)/C(C#N)=C/c1c(C)n(CCN(C)C)c2ccccc12 | –
41 | – | inactive | CCCCCCNC(=O)/C(C#N)=C/c1c(C)[nH]c2ccccc12 | –
42 | – | inactive | CCCCCCCCCCNC(=O)/C(C#N)=C/c1c(C)[nH]c2ccccc12 | –
43 | 3.33 | – | CCCCCCCCNC(=O)/C(C#N)=C/c1c(C)n(CCCN(C)C)c2ccccc12 | Activity (U2OS): Non-toxic; Activity (Ovis aries [7]): Active; Activity (Dynamin-2 (Homo sapiens) [4]): Active; Activity (Dynamin-2 (Homo sapiens) [6]): Active
44 | – | inactive | CCNC(=O)/C(C#N)=C/c1c(C)[nH]c2ccccc12 | –

Reference: ChEMBL document CHEMBL1136965, “Inhibition of dynamin mediated endocytosis by the dynoles--synthesis and functional activity of a family of indoles” (J Med Chem, 2009)
